Laboratory results published in ChEMBL document CHEMBL2046422, “Structure-activity relationship of nonacidic quinazolinone inhibitors of human microsomal prostaglandin synthase 1 (mPGES 1)” (J Med Chem, 2012).

Tests used:
[1] = target: T1, Prostaglandin E synthase (Homo sapiens) (UniProt O14684); experiment: Inhibition of mPGES-1 in IL1beta and TNFalpha-stimulated human HeLa cells assessed as PGE2 level after 24 hrs by LC-MS/MS analysis; type: cell-based
T1 sequence (whole entry): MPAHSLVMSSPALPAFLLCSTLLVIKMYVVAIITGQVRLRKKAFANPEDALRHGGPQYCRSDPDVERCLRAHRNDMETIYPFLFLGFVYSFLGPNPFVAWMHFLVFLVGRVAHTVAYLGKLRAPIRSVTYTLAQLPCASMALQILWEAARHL
Procedure, shortened: (§1)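 HeLa cells (2 × 10⁴) were grown 24 h at 37 °C. The medium was then replaced with IL-1β (1 ng/mL) + TNFα (5 ng/mL), or PBS for unstimulated controls, together with compound at 1, 10 or 100 μM, or DMSO, for 24 h at 37 °C. Supernatant PGE₂ was quantified by LC-MS/MS after solid-phase extraction with deuterated standards. Inhibition is percent of DMSO control corrected for unstimulated background, SEM, n ≥ 3.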

[2] = target: T2, 5-lipoxygenase/FLAP (Homo sapiens) (UniProt P09917+P20292); experiment: Inhibition of 5-lipoxygenase/FLAP in calcium ionophore-stimulated human whole blood assessed as residual (+/-)11HETE level at 10 uM preincubated for 15 mins prior to calcium ionophore-stimulation measured after 15 mins by LC-MS/MS analysis; type: protein-complex assay
Procedure, shortened: (§2)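 Heparinized human whole blood (500 μL) was preincubated with compound for 15 min at 37 °C. It was then stimulated with 20 μM calcium ionophore A23187 in autologous plasma for 15 min at 37 °C and chilled on ice for 5 min. Plasma was collected by centrifugation at 4 °C. Eicosanoids were recovered by liquid–liquid extraction with deuterated internal standards and quantified by LC-MS/MS (MRM). Levels are relative to vehicle-treated blood.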

[3] = target: T3, Prostaglandin E synthase (Mus musculus) (UniProt Q9JM51); experiment: Inhibition of mPGES-1 derived from LPS stimulated mouse RAW264.7 cells microsomal fraction using PGH2 as substrate at 1 uM preincubated for 30 mins prior to substrate addition measured after 1 min by LC-MS/MS analysis relative to control
T3 sequence (whole entry): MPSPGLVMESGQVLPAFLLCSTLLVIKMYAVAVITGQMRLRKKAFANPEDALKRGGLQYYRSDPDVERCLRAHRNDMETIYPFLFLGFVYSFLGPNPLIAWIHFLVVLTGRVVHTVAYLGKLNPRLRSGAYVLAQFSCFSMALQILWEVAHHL
Procedure, shortened: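 Microsomes came from RAW 264.7 cells stimulated with LPS for 16 h. They were prepared by sonication and ultracentrifugation in 0.1 M potassium phosphate, pH 7.4, with GSH and protease inhibitors, and resuspended with 2.5 mM GSH; protein was measured by Bradford. Compound was tested at the stated final concentration. PGE₂ was quantified by LC-MS/MS after solid-phase extraction with PGE₂-d₄/PGD₂-d₄ standards; SEM, n ≥ 3.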

[4] = target: T2, 5-lipoxygenase/FLAP (Homo sapiens); experiment: Inhibition of 5-lipoxygenase/FLAP in calcium ionophore-stimulated human whole blood assessed as residual 15(s)HETE level at 10 uM preincubated for 15 mins prior to calcium ionophore-stimulation measured after 15 mins by LC-MS/MS analysis; type: protein-complex assay; procedure, shortened: as §2
[5] = target: T4, Prostaglandin G/H synthase 2 (Homo sapiens) (UniProt P35354); experiment: Inhibition of COX2 in LPS-stimulated human whole blood assessed as residual PGE2 level at 100 uM preincubated for 15 mins prior to LPS-stimulation measured after 24 hrs by LC-MS/MS analysis relative to control
T4 sequence (whole entry): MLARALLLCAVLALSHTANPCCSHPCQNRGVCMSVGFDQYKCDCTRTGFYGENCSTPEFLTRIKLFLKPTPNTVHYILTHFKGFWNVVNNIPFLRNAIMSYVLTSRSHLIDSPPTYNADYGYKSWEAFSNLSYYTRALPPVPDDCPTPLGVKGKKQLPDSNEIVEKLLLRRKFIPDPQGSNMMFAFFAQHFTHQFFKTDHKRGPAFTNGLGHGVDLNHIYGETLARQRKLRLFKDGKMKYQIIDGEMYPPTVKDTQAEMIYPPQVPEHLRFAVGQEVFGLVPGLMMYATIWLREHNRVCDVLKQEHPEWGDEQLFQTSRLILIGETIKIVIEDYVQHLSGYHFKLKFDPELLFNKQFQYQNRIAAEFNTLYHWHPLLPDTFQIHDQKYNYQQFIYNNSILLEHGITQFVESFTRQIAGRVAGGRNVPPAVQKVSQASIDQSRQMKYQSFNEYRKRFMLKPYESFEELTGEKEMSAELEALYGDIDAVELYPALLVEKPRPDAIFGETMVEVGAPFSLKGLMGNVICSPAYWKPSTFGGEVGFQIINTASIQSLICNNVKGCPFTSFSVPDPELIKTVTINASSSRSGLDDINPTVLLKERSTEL
Procedure, shortened: (§3)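 Human whole blood received compound in DMSO plus acetylsalicylic acid (10 μg/mL) to block COX-1, 15 min at 37 °C. LPS (10 μg/mL final) in autologous plasma was added to induce COX-2/mPGES-1, and blood was incubated 24 h at 37 °C. Samples were chilled on ice 5 min, and plasma prostaglandins were extracted by solid-phase extraction and quantified by LC-MS/MS. Values are relative to vehicle.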

[6] = target: T3, Prostaglandin E synthase (Mus musculus); experiment: Inhibition of mPGES-1 derived from LPS stimulated mouse NIH3T3 cells microsomal fraction using PGH2 as substrate at 1 uM preincubated for 30 mins prior to substrate addition measured after 1 min by LC-MS/MS analysis relative to control
[7] = target: T4, Prostaglandin G/H synthase 2 (Homo sapiens); experiment: Inhibition of COX2 in LPS-stimulated human whole blood assessed as residual PGF2alpha level at 100 uM preincubated for 15 mins prior to LPS-stimulation measured after 24 hrs by LC-MS/MS analysis relative to control; procedure, shortened: as §3
[8] = target: Prostaglandin G/H synthase 1 (Homo sapiens) (UniProt P23219); experiment: Inhibition of COX1 in human whole blood assessed as residual PGD2 level at 10 uM after 1 hr by LC-MS/MS analysis relative to control
Procedure, shortened: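 Human venous blood was drawn without additives, and compound was added. Samples clotted at 37 °C for 1 h; negative controls were chilled on ice at once. After 5 min on ice, plasma was separated at 4 °C. It was mixed with H₃PO₄, EDTA, BHT and deuterated internal standards, then put through solid-phase extraction. TXB₂ and PGD₂ were measured by LC-MS/MS, relative to vehicle-treated blood.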

[9] = target: T1, Prostaglandin E synthase (Homo sapiens); experiment: Inhibition of mPGES-1 in IL1beta and TNFalpha-stimulated human HeLa cells assessed as PGE2 level at 10 uM after 24 hrs by LC-MS/MS analysis relative to control; type: cell-based; procedure, shortened: as §1
[10] = target: T1, Prostaglandin E synthase (Homo sapiens); experiment: Inhibition of mPGES-1 in IL1beta and TNFalpha-stimulated human HeLa cells assessed as PGE2 level at 1 uM after 24 hrs by LC-MS/MS analysis relative to isolated enzyme

Sequence of Prostaglandin G/H synthase 1 (Homo sapiens) (P23219 whole entry): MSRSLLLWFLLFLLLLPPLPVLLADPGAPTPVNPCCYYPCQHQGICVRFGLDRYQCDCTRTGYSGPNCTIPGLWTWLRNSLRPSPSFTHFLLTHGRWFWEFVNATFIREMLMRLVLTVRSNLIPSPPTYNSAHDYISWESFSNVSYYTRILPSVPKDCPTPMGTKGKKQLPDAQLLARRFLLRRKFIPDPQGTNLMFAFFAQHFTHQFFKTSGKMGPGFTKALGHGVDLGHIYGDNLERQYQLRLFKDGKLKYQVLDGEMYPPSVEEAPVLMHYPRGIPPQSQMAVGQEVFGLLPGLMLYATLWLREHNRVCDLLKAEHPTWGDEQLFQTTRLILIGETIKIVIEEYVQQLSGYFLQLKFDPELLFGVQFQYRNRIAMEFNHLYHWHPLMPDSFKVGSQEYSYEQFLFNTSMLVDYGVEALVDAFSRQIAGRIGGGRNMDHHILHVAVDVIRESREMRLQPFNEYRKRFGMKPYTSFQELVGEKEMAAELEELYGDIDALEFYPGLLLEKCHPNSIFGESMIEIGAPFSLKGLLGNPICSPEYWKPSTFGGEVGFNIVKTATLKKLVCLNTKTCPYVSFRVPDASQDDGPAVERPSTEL

Compound	inhibition [1]	Activity [2]	inhibition [3]	Activity [4]	Activity [5]	inhibition [6]	Activity [7]	Activity [8]	inhibition [9]	potency shift [10]
CCCc1nc2ccc(NC(=O)c3ccccc3Cl)cc2c(=O)n1Cc1ccc(-c2ccccc2)cc1	Dose-dependent effect	84.8%	11.8%	94.2%	52.1%	20.3%	92.6%	84.9%	70%	–
CCCc1nc2ccc(NC(=O)c3ccccc3C)cc2c(=O)n1Cc1cccc(Cl)c1	Dose-dependent effect	86.5%	6%	83.4%	53%	0.9%	93.8%	128%	–	–
CCCc1nc2ccc(NC(=O)c3ccccc3Cl)cc2c(=O)n1Cc1ccc(-c2cccc(Cl)c2)cc1	Dose-dependent effect	76.8%	8.4%	83.1%	51.2%	10.7%	94.2%	98.5%	–	–
CCCc1nc2ccc(NC(=O)c3c(F)cccc3Cl)cc2c(=O)n1Cc1cccc(Cl)c1	Dose-dependent effect	123%	-8.7%	111%	54.7%	–	97%	89.4%	–	–
CCCc1nc2ccc(NC(=O)c3ccccc3Cl)cc2c(=O)n1Cc1ccc(-c2ccc(Cl)cc2)cc1	Dose-dependent effect	85.2%	12.4%	93.8%	174%	17.1%	234%	96.1%	–	–
CCCc1nc2ccc(NC(=O)c3ccccc3Cl)cc2c(=O)n1Cc1cccc(Cl)c1	Dose-dependent effect	71.6%	9.5%	90.3%	37.4%	-0.8%	81.3%	86.5%	–	–
CCCc1nc2ccc(NC(=O)c3ccccc3Cl)cc2c(=O)n1Cc1ccc(-c2cccc(OC)c2)cc1	Dose-dependent effect	77%	15.3%	80%	50%	4.6%	92.5%	91.7%	97%	28%
